This is an account of results in PubChem BioAssay AID704 (The Scripps Research Institute Molecular Screening Center, 2007).

Molecules are shown by their SMILES. In all, about 97,000 compounds went through this assay and about 770 (0.79%) were called active. The sample as a whole holds a higher share of actives than the screen did. Unmarked numbers belong to inactive results.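 How the source made its calls: active means inhibition above the screen-wide mean plus 3 SD (cut at about 35% in these data); inactive means the rest.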

Chain of Protein Rev (Human immunodeficiency virus type 1 group M subtype B (isolate WMJ22)) (P05866 whole entry, looked up): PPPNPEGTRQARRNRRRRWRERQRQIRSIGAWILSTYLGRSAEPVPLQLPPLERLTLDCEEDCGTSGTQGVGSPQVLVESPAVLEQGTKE

The test addresses Protein Rev (Human immunodeficiency virus type 1 group M subtype B (isolate WMJ22)) (UniProt P05866). The test is described as follows: disruptors of Rev peptide-RRE RNA complex – biochemical, FRET, protein-RNA interaction, primary screen (AID 704).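 Further: 0% = median DMSO wells and 100% = median Neomycin B control wells.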 Particulars: Rev peptide-RRE RNA binding, at 8 µM, hits give high values. The method, boiled down:
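Test system: Cy5-tagged RRE RNA duplex with fluorescein-tagged Rev peptide | Read-out: % inhibition of FRET ratio versus controls | Probe or stimulus: Labelled Rev peptide | Incubation: 5 min RNA-compound premix plus 15 min binding step, 25 °C | Technique: FRET fluorescence readout | Benchmarks: DMSO low control, neomycin B high control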
Regarding `COc1ccccc1NC(=O)C1=C(C)NC2=C(C(=O)CCC2)C1c1ccc(C)o1` (stereo not drawn), the inhibition (in general, the relative decrease from the control value, in per cent) is -3.73%.
In the case of `CCCCCCc1cc2cc(-c3nnc(-c4ccccc4)o3)c(=O)oc2cc1O`, the inhibition was 136% [fluorescence artefact?] (active).
For the compound `CCCCCCc1cc2cc(-c3nnc(-c4cccc(OC)c4)o3)c(=O)oc2cc1O`, the inhibition was 126% [fluorescence artefact?] (active).
As to `CCN(CC)C(=O)CSc1nnc(C2CCCCC2)o1`, the inhibition is -0.19%.
The figure for `COC(=O)c1sccc1-n1cccc1C(=O)C(=O)N1CCCCC1` is 4.4%; for `CC1=CC(C)(C)Nc2ccc(OC(=O)C(Cc3ccccc3)N3C(=O)C4CCCCC4C3=O)cc21` (stereo not drawn) it is -0.51%.
For the compound `CCCCOC(=O)Cn1c(=O)n(CC(=O)OCCCC)c2cc(C)ccc21`, the inhibition is 3.29%.
`Clc1ccc(-c2cc(COc3ccccc3)no2)cc1Cl`: the inhibition was 17.6%.
Turning to `CCOC(=O)C1=C(C)NC2=C(C(=O)CC(C)(C)C2)C1c1ccsc1` (stereo not drawn), the inhibition is 0.96%.
For `COc1cccc(/C=N/NC(=O)c2cccc([N+](=O)[O-])c2)c1OS(=O)(=O)c1ccc(C)cc1`, the inhibition was 11.5%.
Consider `CN1/C(=C\C=C2\N=C(c3ccc(F)cc3)OC2=O)C(C)(C)c2ccccc21`, for which the inhibition is 48.7% (active).
Regarding `CC(C)C[C@@H](N)c1nnc(SCC(=O)c2ccc(Cl)cc2)o1`, the inhibition was 6.78%.
`COc1cnc(SCc2ccc(Cl)c(Cl)c2)nc1Cl`: the inhibition is 10%.
The figure for `Cn1c(SCC(=O)N2CCCc3ccccc32)nc2ccccc2c1=O` is 3.69%; for `CC/S(CC1CC1(Cl)Cl)=N\S(=O)(=O)c1ccc(C)cc1` (stereo not drawn) it is -0.12%; for `CCOC(=O)c1cnn(Cc2ccccc2Cl)c1N` it is 3.78%.
For the compound `N#CCSc1nc2c(c(=O)n1Cc1ccccc1)C1(CCCC1)Cc1ccccc1-2`, the inhibition was 23.3%.
Take `Clc1ccc2c(c1)C1=C(C(c3ccncc3)O2)C(c2ccc(Br)cc2)n2ncnc2N1` (stereo not drawn): the inhibition is -1.15%.
In the case of `CCC(c1nnnn1C(C)(C)C)N(Cc1cc2cccc(C)c2n2nnnc12)C1CCCC1` (stereo not drawn) it was 7.78%; in that of `O=C(CC12CC3CC(CC(C3)C1)C2)Nc1ccc2c(c1)COC2=O`, 11.5%.
Consider `Cc1ccc(C)c(NC(=O)C2Cc3ccccc3CN2C(=O)OCc2ccccc2)c1` (stereo not drawn), for which the inhibition is 15.4%.
Regarding `O=c1c2ccccc2c(-c2ccc(Br)cc2)nn1Cc1ccccc1`, the inhibition is 10.1%.
Turning to `CCOc1ccc(C(CCc2ccccc2)NC(=O)c2ccc(OC)c(OC)c2)cc1OCC` (stereo not drawn), the inhibition is -1.68%.
As for `CCOC(=O)C1=C(C)Nc2sc(C(=O)c3ccc(Br)cc3)c(N)c2C1c1ccc(C(=O)OC)cc1` (stereo not drawn), the inhibition is 7.08%.
The figure for `CC(C)CCNC(=O)Cn1c(=O)oc2cc(S(=O)(=O)N3CC(C)CC(C)C3)ccc21` (stereo not drawn) is 4.77%; for `Cc1noc(C)c1C(=O)OCC(=O)/C=C1\N(C)c2ccccc2C1(C)C` it is 2.24%.
For the compound `CCC(=O)N(Cc1ccccc1)c1ccccn1`, the inhibition is 7.11%.
Turning to `CCOC(=O)CSc1ncc(-c2cccc(Cl)c2)cn1`, the inhibition was 8.5%.
For `COc1cc(/C=C(\C#N)c2nc3c(s2)CC(C)CC3)ccc1O` (stereo not drawn), the inhibition was 66% (active).
With `Oc1ccc2ccc3cccc[n+]3c2c1`, the inhibition is 120% [fluorescence artefact?] (active).
As for `Cc1ccc(Sc2cc(N3CCOCC3)nc(-c3ccccc3)n2)cc1`, the inhibition is 12.8%.
For `O=C(NCc1cccnc1)c1cccnc1Sc1ccc(Cl)cc1`, the inhibition was 5.95%.
Regarding `COC(=O)/C(NC(C)=O)=C(\C)c1ccc(Cl)cc1`, the inhibition was 1.2%.
Regarding `Cc1ccc2nc(Nc3ccccc3O)nc(-c3ccccc3)c2c1`, the inhibition was 9.78%.
Consider `CCOC(=O)c1ccccc1NS(=O)(=O)c1ccc(OC)cc1`, for which the inhibition is 17.8%.
In the case of `CCC(C)n1c(-c2cc(OC)c(OC)c(OC)c2)nc2nc3ccccc3nc21` (stereo not drawn), the inhibition was 2.36%.
The figure for `CCOCC(=O)Nc1sc2c(c1C(=O)OCC)CCCC2` is 10.1%.
For `O=C(NCCOc1ccccc1)c1ccccc1`, the inhibition was 7.52%.
In the case of `COCc1cc(C)nc2sc(C(=O)NC3CCCCC3)c(N)c12` it was 12.8%.
As for `COc1nc(NC2CCCCC2)nc(N2CCCCCC2)n1`, the inhibition was 2.85%.
The figure for `CCOC(=O)c1c(NC(=S)Nc2ccccc2)sc2c1CCN(C)C2` is 103% [fluorescence artefact?] (active); for `O=c1c2ccccc2nc2n1C(CSc1ccc(Cl)cc1)CN2` (stereo not drawn) it is 6.92%; for `CCCCCCNC(=O)CSc1nccn1Cc1ccccc1` it is 1.79%.
For the compound `CC(C)c1ccc(C(=O)NCCCc2ccccc2)cc1`, the inhibition was 16.8%.
In the case of `COc1ccc(-n2nnnc2SCc2nc(N)nc(N3CCOCC3)n2)cc1` it was 8.05%; in that of `C=C(Cl)COC(=O)C1C2C=CC(C2)C1C(=O)O` (stereo not drawn), 3.94%.
The figure for `CC(=O)Nc1ccc(OCC(O)CN2CCN(c3ccccc3Cl)CC2)cc1` (stereo not drawn) is -0.14%; for `CCCCCCn1c(CN2CCCC(C)C2)nc2c1c(=O)n(C)c(=O)n2C` (stereo not drawn) it is 7.64%.
For the compound `CCOc1cccc(-n2nnnc2-c2ccc(OC)cc2)c1`, the inhibition was 1.17%.
As for `CS(=O)(=O)n1nc(-c2ccccc2)nc1NCc1ccco1`, the inhibition is 7.66%.
On to `COc1ccc(CNC(=O)C2CCC(CNc3c(N4CCOCC4)c(=O)c3=O)CC2)cc1` (stereo not drawn), for which the inhibition was -0.22%.
As for `CC(C)(C)n1nnnc1C(c1ccc(Cl)cc1)N1CCSCC1` (stereo not drawn), the inhibition is 3.16%.
With `CC(=O)Oc1ccc(NC(=O)CCC2CCCCC2)c(C(=O)O)c1`, the inhibition is -1.47%.
In the case of `O=c1oc2cc(O)ccc2cc1-c1ccc(F)cc1` it was 10.2%.
In the case of `Cn1nc(C(F)(F)F)c(C(=O)Nc2cccc(C(F)(F)F)c2)c1SCc1ccc(Cl)cc1` it was 9.7%; in that of `CCOC(=O)c1sc(NC(=O)c2ccncc2)nc1C`, 4.33%; in that of `Cc1ccc(-n2nc3cc(C)c(NC(=O)c4cccnc4)cc3n2)cc1`, 6.32%.
As to `CCOc1ccc(NC(=O)N(CC(C)C)CC(C)C)cc1`, the inhibition was 7.89%.
Consider `Cc1cccc(N(C(=O)c2ccc(CN3CCOCC3)o2)C(C(=O)NC2CCCCC2)c2ccc(F)cc2)c1` (stereo not drawn), for which the inhibition was 0.55%.
For the compound `CCc1nnc(NC(=O)c2cccs2)s1`, the inhibition was 7.76%.
Consider `CC(C)OC(=O)CN1C(=O)C(=O)c2ccccc21`, for which the inhibition was 9.74%.
As for `CCOCCOCCC(C(=O)O)P(=O)(c1ccccc1)c1ccccc1` (stereo not drawn), the inhibition is 0.47%.
Turning to `CCOC(=O)c1c(NC(=S)NC(=O)c2ccco2)sc2c1CCCC2`, the inhibition is 0.19%.
Regarding `CC(=O)Nc1ccc(S(=O)(=O)N2CCN(C(=O)c3ccccc3F)CC2)cc1`, the inhibition is 4.25%.
The figure for `CCOC(=O)c1c(C)oc2cc(Br)c(OCC(N)=O)cc12` is -5.76%; for `CCOCN(C(=O)Cn1c(C(C)O)nc2ccccc21)c1c(C)cccc1CC` (stereo not drawn) it is 2.37%.
Take `COC(=O)C1=C(C)OC(N)=C(C#N)C1c1cc(OC)ccc1OC` (stereo not drawn): the inhibition was 9.18%.
The figure for `Cc1ccc(-c2nnc(C)c(N3CC(C)OC(C)C3)n2)cc1` (stereo not drawn) is 5.11%.
For the compound `CC(CN1CCOCC1)c1ccccc1` (stereo not drawn), the inhibition was 10.4%.
In the case of `N#Cc1c(N)n(CCOC(=O)c2ccc(Cl)cc2)c2nc3ccccc3nc12`, the inhibition was 7.97%.
Turning to `COC(=O)c1c(-c2cccs2)csc1NC(=O)CSc1ncnc2sc(C)c(C)c12`, the inhibition was 6.95%.
The figure for `COC(=O)C1=C(C)NC2=C(C(=O)c3ccccc32)C1c1ccc(-c2ccc(C(=O)O)cc2)o1` (stereo not drawn) is 41.7% (active); for `O=C(C1=C(O)C(=O)N(c2ncccn2)C1c1cccs1)c1ccco1` (stereo not drawn) it is 46.5% (active); for `Cc1ccc(-n2c(C)cc(/C=C(\C#N)C(=O)NCC3CCCO3)c2C)cc1` (stereo not drawn) it is -6.05%.
In the case of `Cc1cccc(N(CC(=O)Nc2ccc(-c3nc4ccc(C)cc4s3)cc2)S(C)(=O)=O)c1` it was 1.45%; in that of `COc1ccc(C2C=C(c3ccc(Br)cc3)Nc3nc(NS(C)(=O)=O)nn32)cc1` (stereo not drawn), 83.2% [fluorescence artefact?] (active).
The figure for `CCCCN(CC)CCCNC(=O)CS(=O)(=O)Cc1nc(-c2cccc(OC)c2)oc1C` is -1.81%; for `CCN(CC)c1ccc(/C=N/Nc2nc(C)cc(=O)[nH]2)cc1` it is 15.3%; for `Cc1cc(OCCOc2cccc3cccnc23)c(C)cc1Cl` it is 17.3%.
Take `Cc1ccccc1NC(=O)c1ccccc1`: the inhibition is 3.87%.
`Brc1ccc(C2=CC(c3ccco3)n3ncnc3N2)cc1` (stereo not drawn): the inhibition is 124% [fluorescence artefact?] (active).
In the case of `CC(CO)N1CCS(=O)(=O)CC1` (stereo not drawn), the inhibition was 4.13%.
As for `Cc1ccc(S(=O)(=O)C(C#N)c2nc3ccccc3nc2N2CCCC2)cc1C` (stereo not drawn), the inhibition was 80% [fluorescence artefact?] (active).
As for `Cc1cc(=O)oc(C)c1C(=O)NCc1ccc(F)cc1`, the inhibition was 8.7%.
Take `CCOc1ccc(C(O)Cc2nc3ccccc3n2C)cc1` (stereo not drawn): the inhibition is -0.15%.
Turning to `CCOC(=O)c1cc2n(c1C)-c1ccccc1C2=O`, the inhibition was 7.43%.
With `C=CCC(NCc1ccco1)c1ccc(OC)cc1` (stereo not drawn), the inhibition was 2.12%.
On to `COc1ccc([N+](=O)[O-])cc1NC(=O)CCc1ccccc1`, for which the inhibition is 1.01%.
On to `N#CC1=C(N)C(C#N)(C#N)[C@H](c2ccsc2)[C@H]2COCC=C12`, for which the inhibition was 35.5%.
The figure for `CC1CCc2c(c3ccccc3[nH]c2=O)O1` (stereo not drawn) is 4.83%; for `Cc1cc(C)n(C(=O)CCNC(=O)c2ccccc2Cl)n1` it is 4.01%; for `O=C1COc2ccc(NC(=O)N3CCN(c4ccc(F)cc4)CC3)cc2N1` it is 5.12%.
Turning to `CC(C)=C1SC(N2CCN(c3cccc(C)c3)CC2)=NC1=O`, the inhibition is 3.88%.
